This note sets out measurements from ChEMBL document CHEMBL1649151, “Urinary bactericidal activity of Doripenem versus that of levofloxacin in patients with complicated urinary tract infections or pyelonephritis” (Antimicrob Agents Chemother, 2009).

In brackets after ≈: the same amount, converted by molar mass.

For test [1], the system named is Escherichia coli. The test is described as follows: Antimicrobial activity against Escherichia coli 1780063 B-A isolated from patient with pyelonephritis assessed as >3-log reduction in urinary bacterial titer after 20 hrs. Format: functional, Urine. The method, boiled down:
(§1)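 Urine was collected before dosing and on day 3 of i.v. therapy (steady state), in 4-h intervals from infusion start (0–4 to 20–24 h), stored at −80°C and sterile filtered. It was serially diluted twofold (1:0 to 1:131,072) in the patient's drug-free pre-dose urine. Microdilution used an inoculum of 1.0 x 10^6–9.5 x 10^6 CFU/ml, incubated 18 h at 37°C, then subcultured 24 h on blood agar. The endpoint was >99.9% kill, reported as reciprocal titer.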

Test [2] relates to Enterococcus faecalis. The test is described as follows: Antimicrobial activity against Enterococcus faecalis 2215770 B-T isolated from patient with pyelonephritis assessed as >3-log reduction in urinary bacterial titer after 12 hrs. It counts as functional, Urine. An outline of the steps: as §1
Test [3] deals with Pseudomonas aeruginosa. The test is described as follows: Antimicrobial activity against Pseudomonas aeruginosa 2062713 B-Q isolated from patient with pyelonephritis by Etest. Format: functional.
In test [4] the test system is Escherichia coli. The test is described as follows: Antimicrobial activity against Escherichia coli 1821385 B-C isolated from patient with pyelonephritis by Etest. Format: functional.
In test [5] the test system is Escherichia coli. The test is described as follows: Antimicrobial activity against Escherichia coli 1949825 B-K isolated from patient with pyelonephritis assessed as >3-log reduction in urinary bacterial titer after 8 hrs. Format: functional, Urine. The method, boiled down:
(§2)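 Patient urine was collected on day 3 of i.v. therapy (steady state) over 4-h intervals after infusion start, stored at –80°C, and sterile filtered. It was twofold serially diluted (1:0 to 1:131,072) in the patient's own pre-dose drug-free urine, inoculated to 1.0 x 10^6–9.5 x 10^6 CFU/ml, and incubated for 18 h at 37°C. Subcultures were grown on blood agar for 24 h. The UBT is the reciprocal of the highest dilution giving >99.9% kill.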

Test [6] deals with Escherichia coli. Kind of test: Antimicrobial activity against Escherichia coli 1889645 B-I isolated from patient with pyelonephritis assessed as >3-log reduction in urinary bacterial titer after 8 hrs. It counts as functional, Urine. An outline of the steps: (§3)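 Urine was collected on day 3 of i.v. therapy (steady state) over 4-h intervals from infusion start (0–4 to 20–24 h), stored at –80°C and sterile filtered. It was serially diluted twofold (1:0 up to 1:131,072) in the patient's own pre-dose drug-free urine. Microdilution used a final inoculum of 1.0 x 10^6 to 9.5 x 10^6 CFU/ml, incubated 18 h at 37°C in air. 10 µl was subcultured onto 5% blood Columbia agar for 24 h at 37°C. The bactericidal endpoint was >99.9% (>3-log) kill, reported as a reciprocal titer.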

The subject of test [7] is Escherichia coli. The test is described as follows: Antimicrobial activity against Escherichia coli 1889645 B-I isolated from patient with pyelonephritis assessed as >3-log reduction in urinary bacterial titer after 4 hrs. It counts as functional, Urine. The method, boiled down:
as §3

In test [8] the test system is Enterococcus faecalis. The test is described as follows: Antimicrobial activity against Enterococcus faecalis 2215770 B-T isolated from patient with pyelonephritis assessed as >3-log reduction in urinary bacterial titer after 24 hrs. It counts as functional, Urine. An outline of the steps:
as §1

In test [9] the test system is Escherichia coli. Kind of test: Antimicrobial activity against Escherichia coli 1889646 B-F isolated from patient with pyelonephritis assessed as >3-log reduction in urinary bacterial titer after 24 hrs. It counts as functional, Urine. The method, boiled down:
as §3

For test [10], the system named is Escherichia coli. Kind of test: Antimicrobial activity against Escherichia coli 1780063 B-A isolated from patient with pyelonephritis assessed as >3-log reduction in urinary bacterial titer after 24 hrs. Format: functional, Urine. An outline of the steps:
as §1

The subject of test [11] is Escherichia coli. Kind of test: Antimicrobial activity against Escherichia coli 1821385 B-C isolated from patient with pyelonephritis assessed as >3-log reduction in urinary bacterial titer after 24 hrs. It counts as functional, Urine. An outline of the steps:
as §3

The subject of test [12] is Escherichia coli. Kind of test: Antimicrobial activity against Escherichia coli 1949826 B-L isolated from patient with pyelonephritis assessed as >3-log reduction in urinary bacterial titer after 20 hrs. Format: functional, Urine. The method, boiled down: as §2
Test [13] has as its system Escherichia coli. The test is described as follows: Antimicrobial activity against Escherichia coli 1780064 A-X isolated from patient with pyelonephritis assessed as >3-log reduction in urinary bacterial titer after 20 hrs. It counts as functional, Urine. The method, boiled down: as §3
Test [14] deals with Enterococcus faecalis. Kind of test: Antimicrobial activity against Enterococcus faecalis 2215767-10 B-S isolated from patient with pyelonephritis assessed as >3-log reduction in urinary bacterial titer after 20 hrs. It counts as functional, Urine. An outline of the steps: as §1
In test [15] the test system is Escherichia coli. Kind of test: Antimicrobial activity against Escherichia coli 1821386 B-D isolated from patient with pyelonephritis assessed as >3-log reduction in urinary bacterial titer after 16 hrs. Format: functional, Urine. An outline of the steps: as §3
In test [16] the test system is Escherichia coli. The test is described as follows: Antimicrobial activity against Escherichia coli 1655646 A-Y isolated from patient with pyelonephritis assessed as >3-log reduction in urinary bacterial titer after 16 hrs. It counts as functional, Urine. The method, boiled down:
as §1

In test [17] the test system is Enterococcus faecalis. Kind of test: Antimicrobial activity against Enterococcus faecalis 2215767-10 B-S isolated from patient with pyelonephritis assessed as >3-log reduction in urinary bacterial titer after 16 hrs. It counts as functional, Urine. The method, boiled down: as §1
Test [18] has as its system Staphylococcus epidermidis. The test is described as follows: Antimicrobial activity against Staphylococcus epidermidis 1949822 B-J isolated from patient with pyelonephritis assessed as >3-log reduction in urinary bacterial titer after 12 hrs. It counts as functional, Urine.
The test system of test [19] is Pseudomonas aeruginosa. The test is described as follows: Antimicrobial activity against Pseudomonas aeruginosa 1821383 B-E isolated from patient with pyelonephritis assessed as >3-log reduction in urinary bacterial titer after 12 hrs. Format: functional, Urine.
Test [20] deals with Pseudomonas aeruginosa. Kind of test: Antimicrobial activity against Pseudomonas aeruginosa 1821383 B-E isolated from patient with pyelonephritis by Etest. It counts as functional.
In test [21] the test system is Escherichia coli. Kind of test: Antimicrobial activity against Escherichia coli 2062716 B-R isolated from patient with pyelonephritis by Etest. Format: functional.
The subject of test [22] is Escherichia coli. The test is described as follows: Antimicrobial activity against Escherichia coli 1889647 B-H isolated from patient with pyelonephritis by Etest. Format: functional.
The test system of test [23] is Enterococcus faecalis. Kind of test: Antimicrobial activity against Enterococcus faecalis 2215767-10 B-S isolated from patient with pyelonephritis by Etest. Format: functional.
Test [24] deals with Enterococcus faecalis. Kind of test: Antimicrobial activity against Enterococcus faecalis 2297262-10 B-V isolated from patient with pyelonephritis assessed as >3-log reduction in urinary bacterial titer after 12 hrs. It counts as functional, Urine. The method, boiled down:
as §1

For test [25], the system named is Staphylococcus aureus. Kind of test: Antimicrobial activity against Staphylococcus aureus 1889640 A-Z isolated from patient with pyelonephritis assessed as >3-log reduction in urinary bacterial titer after 8 hrs. Format: functional, Urine.
For test [26], the system named is Pseudomonas aeruginosa. Kind of test: Antimicrobial activity against Pseudomonas aeruginosa 2062713 B-Q isolated from patient with pyelonephritis assessed as >3-log reduction in urinary bacterial titer after 8 hrs. It counts as functional, Urine.
For test [27], the system named is Serratia marcescens. The test is described as follows: Antimicrobial activity against Serratia marcescens 2297260 B-U isolated from patient with pyelonephritis assessed as >3-log reduction in urinary bacterial titer after 8 hrs. Format: functional, Urine.
Test [28] deals with Escherichia coli. Kind of test: Antimicrobial activity against Escherichia coli 1889647 B-H isolated from patient with pyelonephritis assessed as >3-log reduction in urinary bacterial titer after 8 hrs. It counts as functional, Urine. An outline of the steps:
as §3

For test [29], the system named is Escherichia coli. Kind of test: Antimicrobial activity against Escherichia coli 1821386 B-D isolated from patient with pyelonephritis assessed as >3-log reduction in urinary bacterial titer after 8 hrs. Format: functional, Urine. An outline of the steps: as §3
The test system of test [30] is Staphylococcus aureus. Kind of test: Antimicrobial activity against Staphylococcus aureus 1889640 A-Z isolated from patient with pyelonephritis assessed as >3-log reduction in urinary bacterial titer after 4 hrs. It counts as functional, Urine.
The test system of test [31] is Pseudomonas aeruginosa. Kind of test: Antimicrobial activity against Pseudomonas aeruginosa 1821383 B-E isolated from patient with pyelonephritis assessed as >3-log reduction in urinary bacterial titer after 4 hrs. It counts as functional, Urine.
The subject of test [32] is Escherichia coli. The test is described as follows: Antimicrobial activity against Escherichia coli 1889647 B-H isolated from patient with pyelonephritis assessed as >3-log reduction in urinary bacterial titer after 4 hrs. It counts as functional, Urine. An outline of the steps:
as §3

Test [33] relates to Pseudomonas aeruginosa. The test is described as follows: Antimicrobial activity against Pseudomonas aeruginosa 2062713 B-Q isolated from patient with pyelonephritis assessed as >3-log reduction in urinary bacterial titer after 20 hrs. It counts as functional, Urine.
In test [34] the test system is Serratia marcescens. The test is described as follows: Antimicrobial activity against Serratia marcescens 2297260 B-U isolated from patient with pyelonephritis assessed as >3-log reduction in urinary bacterial titer after 20 hrs. Format: functional, Urine.
The subject of test [35] is Escherichia coli. The test is described as follows: Antimicrobial activity against Escherichia coli 2062716 B-R isolated from patient with pyelonephritis assessed as >3-log reduction in urinary bacterial titer after 20 hrs. It counts as functional, Urine. The method, boiled down:
as §2

Broadly, the MIC is the lowest concentration that inhibits growth of the organism. Turning to `C[C@@H](O)[C@H]1C(=O)N2C(C(=O)O)=C(S[C@@H]3CN[C@H](CNS(N)(=O)=O)C3)[C@H](C)[C@H]12` [DORIPENEM], the urinary bactericidal titer was 4096 reciprocal titer with Escherichia coli [1]; 1024 reciprocal titer in the test with Enterococcus faecalis [2]; 4096 reciprocal titer in the test with Escherichia coli [5]; 32800 reciprocal titer in the test on Escherichia coli [6]; 65500 reciprocal titer in the test on Escherichia coli [7]; 512 reciprocal titer with Enterococcus faecalis [8]. The urinary bactericidal titer in the test on Escherichia coli [9] is 65500 reciprocal titer; in the test with Escherichia coli [10], 1024 reciprocal titer; in the test on Escherichia coli [11] it was 256 reciprocal titer; with Escherichia coli [12] it was 65500 reciprocal titer. The MIC with Pseudomonas aeruginosa [3] worked out at 0.5 µg/mL (≈ 1.19 µM); in the test on Escherichia coli [4], 0.03 µg/mL (≈ 0.0713 µM).
For `C[C@H]1COc2c(N3CCN(C)CC3)c(F)cc3c(=O)c(C(=O)O)cn1c23.C[C@H]1COc2c(N3CCN(C)CC3)c(F)cc3c(=O)c(C(=O)O)cn1c23.O` [LEVOFLOXACIN], the urinary bactericidal titer was determined as 256 reciprocal titer with Escherichia coli [13]; 4096 reciprocal titer with Escherichia coli [15]; 1024 reciprocal titer in the test on Escherichia coli [16]; 0 reciprocal titer in the test with Enterococcus faecalis [17]; 2 reciprocal titer in test [18]; 128 reciprocal titer in the test on Pseudomonas aeruginosa [19]. Also, the urinary bactericidal titer was 0 reciprocal titer with Enterococcus faecalis [24]; 128 reciprocal titer with Staphylococcus aureus [25]; 4 reciprocal titer in the test on Pseudomonas aeruginosa [26]; 256 reciprocal titer with Serratia marcescens [27]; 2048 reciprocal titer with Escherichia coli [28]; 8192 reciprocal titer in the test with Escherichia coli [29]. For the same molecule, the urinary bactericidal titer is 256 reciprocal titer in the test with Staphylococcus aureus [30]; 32 reciprocal titer with Pseudomonas aeruginosa [31]; 2048 reciprocal titer in the test with Escherichia coli [32]; 4 reciprocal titer with Pseudomonas aeruginosa [33]; 32 reciprocal titer in the test with Serratia marcescens [34]; 128 reciprocal titer with Escherichia coli [35]. The Time in the test on Enterococcus faecalis [14] amounted to 0 h. The MIC against Pseudomonas aeruginosa [20] was 0.25 µg/mL; against Escherichia coli [21], 0.032 µg/mL; against Escherichia coli [22], under 0.03 µg/mL; against Enterococcus faecalis [23], over 32 µg/mL.
